Screens: PubChem, Broad Institute
Statin myotox sup: suppressors of simvastatin-induced myotoxicity in C2C12 myotubes | ATP luminescence, 48 h; scaled: DMSO 0, geranylgeraniol control 100 | rescue of ATP level, % at 7.49 µM | 330,000 tested, 0.78% active;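 active means mean ATP rescue above about 67%, or every replicate alone reaching that limit, limit read from the data, passing the limit was not always enough; inconclusive means no clear call, values can overlap the other calls; inactive means mean under the limit and some replicate under it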;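 further: myotubes were challenged with 10 µM simvastatin during compound exposure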
DENV2 CPE: inhibitors of DENV2 cytopathic effect; 350,000 tested, 1.7% active; CPE inhibition, % at 9.99 µM; DENV2-infected cells, cytopathic effect rescue, plate reader; AID 651640; in the data active means CPE inhibition above about 20%, passing the limit was not always enough; inconclusive means no clear call, values can overlap the other calls; tested in BHK-21 cells;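 further: 0% = median of neutral control wells and 100% = median of positive control wells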
E-selectin induc: induces E-selectin expression in human endothelial cells; AID 686992; 260,000 tested, 0.37% active; P16581; HUVEC E-selectin immunofluorescence imaging; normalized: neutral wells 0, TNF-alpha wells 100; activation, % at 7.58 µM;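 active means mean E-selectin-positive cell signal at least 10% of the positive control, reached in at least 60% of replicates, without over 20% cell loss; inconclusive means no rule given, readout overlaps actives, possibly toxicity-flagged; inactive means the rest, including those meeting only one limit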
Target sequence (P16581 whole entry, looked up): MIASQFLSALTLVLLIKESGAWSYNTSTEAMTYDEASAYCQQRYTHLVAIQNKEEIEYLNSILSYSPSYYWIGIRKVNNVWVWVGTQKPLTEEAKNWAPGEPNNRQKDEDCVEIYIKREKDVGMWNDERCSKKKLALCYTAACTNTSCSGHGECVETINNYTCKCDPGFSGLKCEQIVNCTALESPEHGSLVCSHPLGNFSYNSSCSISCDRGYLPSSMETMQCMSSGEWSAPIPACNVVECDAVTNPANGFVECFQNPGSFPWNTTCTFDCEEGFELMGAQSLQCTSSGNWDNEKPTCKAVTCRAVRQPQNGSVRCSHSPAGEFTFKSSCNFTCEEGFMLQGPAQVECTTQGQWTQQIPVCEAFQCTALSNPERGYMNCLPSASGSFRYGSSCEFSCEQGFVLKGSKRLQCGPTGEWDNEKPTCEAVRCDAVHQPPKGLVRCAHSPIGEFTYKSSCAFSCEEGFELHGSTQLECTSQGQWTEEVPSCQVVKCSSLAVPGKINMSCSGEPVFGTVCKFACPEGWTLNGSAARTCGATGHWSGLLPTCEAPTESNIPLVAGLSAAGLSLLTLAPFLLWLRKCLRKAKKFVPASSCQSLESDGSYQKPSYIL
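System: HUVEC, human umbilical vein endothelial cells; quantity: 3,000 cells/well; buffer or medium: EGM-2 medium, gelatin-coated wells; dosing: single-point compound dose; detection: immunofluorescence imaging; evaluation: % PE-positive cells; benchmarks: TNF-alpha, DMSO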
Numbers without * were called inactive; u = inconclusive; x = not tested or not shown. The list is not random: actives were taken first. Their share in the collection is about 2.2%.

SMILES | Statin myotox sup | DENV2 CPE | E-selectin induc
CC(C)CC#Cc1cnc2c(c1)C(=O)N([C@H](C)CO)C[C@H](C)[C@H](CN(C)Cc1ccccc1)O2 | x | 23* | 1
C[C@H]1CN([C@@H](C)CO)C(=O)c2cccc(NC(=O)Nc3cccc4ccccc34)c2O[C@@H]1CN(C)C(=O)Nc1ccc(F)cc1 | 42 | -8 | -3
COC(=O)[C@@]12CCCCN1[C@H](c1ccc(-c3cccc(Cl)c3)c(OC)c1)[C@@H]1C(=O)N(C)C(=O)[C@@H]12 | 137* | -9 | 0
CO[C@H]1CN(C)C(=O)c2ccc(NC(=O)C3CC3)cc2OC[C@@H](C)N(Cc2ccncc2)C[C@@H]1C | -4 | 5 | x
CO[C@H]1CN(C)C(=O)c2cc(NC(=O)c3cnccn3)ccc2OC[C@H](C)N(CCc2ccccc2)C[C@@H]1C | -9 | -2 | 0
CCN(CC)CCCn1c2c(c(SCC(=O)Nc3cccc(C(C)=O)c3)nc1=O)CCC2 | 2 | 1 | 0
Cc1ccc(S(=O)(=O)Nc2ccc3c(c2)CC(=O)N([C@@H](C)CO)C[C@H](C)[C@H](CN(C)C(=O)Nc2c(C)noc2C)O3)cc1 | -21 | -6 | 0
CC(C)C(=O)Nc1ccc2c(c1)C(=O)N(C)[C@H]1CC[C@H](CC(=O)Nc3ccccc3)O[C@H]1CO2 | 1 | 2 | 0
Clc1ccc(C(c2nnnn2C2CCCC2)N2CCN(Cc3ccncc3)CC2)cc1 (centres undefined) | 3 | x | x
COc1ccc(NC(=O)Nc2cccc3c2O[C@@H](CN(C)C(=O)Nc2ccccc2)[C@H](C)CN([C@H](C)CO)C3=O)cc1 | 19 | 36* | 1
CNC[C@@H]1Oc2ccc(N(C)C)cc2CC(=O)N([C@H](C)CO)C[C@H]1C | 25 | 1 | x
COc1ccccc1CSc1nc2c(c(=O)n(C)c(=O)n2C)n1C | -15 | -6 | 48*
Cc1ccc(S(=O)(=O)N2CCN(C(=O)C3Cc4ccccc4CN3C(=O)c3ccco3)CC2)cc1 (centres undefined) | 98* | x | x
CCC(C)NC(=O)Cn1c(=O)n(CCCC(=O)NCc2ccccc2Cl)c(=O)c2ccccc21 (centres undefined) | 134* | x | x
C=CCSc1nnc(-c2cc3c(s2)-c2ccccc2CC3)o1 | 146* | x | x
O=C(NCc1ccccc1)c1ccc(C2SCC(=O)N2Cc2ccccc2)cc1 (centres undefined) | 79* | x | x
O=C(CCCCn1c(=O)c2ccccc2n(CC(=O)NC2CCCC2)c1=O)NCc1ccco1 | 2 | x | x
Cc1ccc(S(=O)(=O)N(C)C)cc1NC(=O)[C@H](Cc1ccccc1)N1C(=O)c2ccccc2C1=O | x | 42* | x
CCCCCCOC(=O)Cc1c(C)nc(N)[nH]c1=O | 1 | -5 | 0
C[C@@H]1CCCCO[C@@H](CN(C)Cc2ccccc2)[C@H](C)CN([C@H](C)CO)C(=O)c2cc(NC(=O)C3CCCCC3)ccc2O1 | x | 1 | 0
O=C(Nc1ccc(Cl)cc1)Nc1ccccc1CC[N+](=O)[O-] | 104* | 9 | x
CNC(=O)c1cc(Cl)c(OC)c(OC)c1 | x | -2 | 0
C[C@@H]1CN([C@@H](C)CO)C(=O)c2cc(-c3ccncc3)cnc2O[C@H]1CN(C)C(=O)c1ccncc1 | 12 | 9 | 0
COc1ccc(S(=O)(=O)N(C)C[C@H]2Oc3ccc(N(C)C)cc3CC(=O)N([C@@H](C)CO)C[C@@H]2C)cc1 | 10 | u | 0
CC(C)CC#Cc1cnc2c(c1)C(=O)N([C@H](C)CO)C[C@@H](C)[C@@H](CN(C)Cc1cncnc1)O2 | 6 | 3 | 0
SMILES | Statin myotox sup | DENV2 CPE | E-selectin induc
COc1ccc(S(=O)(=O)Nc2ccc3c(c2)C(=O)N([C@@H](C)CO)C[C@@H](C)[C@H](CN(C)Cc2ccc4c(c2)OCO4)O3)cc1 | 17 | -7 | 0
Cc1ccccc1-c1cnc2c(c1)C(=O)N([C@H](C)CO)C[C@@H](C)[C@H](CN(C)C(=O)CC1CC1)O2 | -1 | 16 | 0
Cc1cccc(C)c1OCC(=O)OC/C(O)=C(\C#N)c1nc2ccccc2[nH]1 | x | 33* | x
CCC(=O)Nc1ccc2c(c1)C(=O)N(C)C[C@H](OC)[C@H](C)CN(Cc1ccccc1OC)[C@H](C)CO2 | -13 | -5 | 0
CCC[C@@H](CN1CCC[C@H]1CN1C(N)=NC[C@@H]1Cc1ccccc1)N1C[C@@H](Cc2ccccc2)N(CCc2ccc(Cl)c(Cl)c2)C1=N | -161 | -6 | 0
C[C@@H]1CCCCO[C@H](CN(C)Cc2ccc3c(c2)OCO3)[C@H](C)CN([C@H](C)CO)C(=O)c2cc(NS(=O)(=O)c3cn(C)cn3)ccc2O1 | 24 | 10 | 0
CCCCCc1c(-c2ccc(Cl)cc2)ncn1CCc1ccccc1OC | x | 21* | 0
COC(=O)c1ccc(N2C(c3cc(OC)cc(OC)c3)=Cc3ccc(OC)cc3C2CC(=O)c2ccco2)cc1 (centres undefined) | x | 31* | 0
Cc1noc(C)c1S(=O)(=O)Nc1ccc2c(c1)CC(=O)N([C@@H](C)CO)C[C@H](C)[C@H](CN(C)Cc1ccc(Cl)c(Cl)c1)O2 | 35 | 14 | 0
Cc1cc(OC(=O)c2ccccc2[N+](=O)[O-])c([N+](=O)[O-])c(=O)[nH]1 | -1 | 3 | 0
CC(Sc1ccccn1)C(=O)Nc1ccc2c(c1)OCO2 (centres undefined) | 2 | -1 | -2
CCC(C)(CCNC(=O)Cc1ccccc1)c1ccccc1OC (centres undefined) | 121* | -6 | 0
O=c1[nH]ncc(N/N=C\c2cccnc2)c1Cl | x | 6 | 5
Cc1ccc(NC(=O)Cn2cccc2C2=NC(c3ccccc3)CO2)cc1C (centres undefined) | x | 103* | x
C[C@H]1CN([C@@H](C)CO)C(=O)c2cccc(N(C)C)c2O[C@@H]1CN(C)Cc1ccc(Cl)c(Cl)c1 | 95* | 5 | 0
C[C@H](NC(=O)C[C@H]1C[C@H]2c3cc(NC(=O)Nc4ccc(C(F)(F)F)cc4)ccc3O[C@H]2[C@@H](CO)O1)c1ccccc1 | 2 | 4 | 3
COc1ccc(NC(=O)N(C)C[C@H]2Oc3c(NS(=O)(=O)c4cn(C)cn4)cccc3C(=O)N([C@H](C)CO)C[C@H]2C)cc1 | x | 0 | u
COc1ccc(-c2ccc([C@H]3[C@@H](C#N)N(C(=O)C4CC4)[C@@H]3CO)cc2)cc1 | 25 | 56* | 0
C[C@H]1CN([C@@H](C)CO)C(=O)c2cccc(NS(=O)(=O)c3ccc(Cl)cc3)c2O[C@@H]1CN(C)C(=O)Nc1ccc(F)cc1 | 16 | 3 | 0
COc1ccc(NC(=O)Nc2ccc3c(c2)CC(=O)N([C@@H](C)CO)C[C@@H](C)[C@@H](CN(C)C(=O)Nc2cccc4ccccc24)O3)cc1 | -12 | 5 | 0
O=C1COCCOCCOCCOCC(=O)NCCN1 | -1 | 26* | -1
CCC(=O)N1[C@H](CO)[C@H]2c3ccccc3N(C(=O)c3ccncc3)C[C@H]21 | -4 | -4 | 0
Cc1cc(=O)[nH]c(SCC(=O)Nc2c(C)n(C)n(-c3ccccc3)c2=O)n1 | -16 | u | 1
CN1c2ccc(-c3cccc(C#N)c3)cc2[C@H]2[C@H](CCN2S(=O)(=O)c2ccccc2F)[C@H]1CO | -1 | -16 | 2
CCC(=O)N1[C@H](CO)[C@@H](c2ccc(-c3cccc(OC)c3)cc2)C12CN(C(C)=O)C2 | x | 5 | 0
O=C(NC1CCCC1)N[C@H]1CC[C@H](CC(=O)N2CCOCC2)O[C@@H]1CO | 2 | 2 | 1
O=C(O)C(C(=O)/C=C/c1ccco1)=C1SCCS1 | 68* | x | x
